Sampled rows, rich in hits. Any-hit rate of the full collection: about 2.2%.
M5 antag: blocks acetylcholine activation of human M5 receptor; P08912; inhibition, % at 3 µM; AID 624040; CHO-hM5 cells, Fluo-8 calcium fluorescence, ACh EC80; 0.59% of 360,000 active;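 active = inhibition above a per-plate cutoff, the mean of that plate's test compounds plus 3 SD, cut at about 27% in these data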
Target sequence (P08912 whole entry, looked up): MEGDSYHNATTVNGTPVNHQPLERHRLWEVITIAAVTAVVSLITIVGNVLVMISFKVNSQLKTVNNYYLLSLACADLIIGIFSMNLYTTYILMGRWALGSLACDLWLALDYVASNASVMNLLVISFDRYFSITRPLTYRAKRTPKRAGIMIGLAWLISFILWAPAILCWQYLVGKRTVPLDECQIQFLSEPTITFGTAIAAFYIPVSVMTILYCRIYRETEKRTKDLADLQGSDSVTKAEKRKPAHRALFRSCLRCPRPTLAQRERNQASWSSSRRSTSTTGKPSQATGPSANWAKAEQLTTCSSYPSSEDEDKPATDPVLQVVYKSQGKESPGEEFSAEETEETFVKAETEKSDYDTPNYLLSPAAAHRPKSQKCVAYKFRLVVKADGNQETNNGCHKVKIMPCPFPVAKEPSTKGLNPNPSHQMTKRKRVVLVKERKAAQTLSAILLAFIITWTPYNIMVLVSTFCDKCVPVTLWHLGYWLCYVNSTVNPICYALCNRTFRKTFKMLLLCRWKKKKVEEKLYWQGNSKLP
M1 antag: antagonists of human M1 muscarinic receptor; CHO-K1 hM1, Fluo-8 calcium fluorescence, ACh EC80 antagonist; inhibition, % at 3 µM; 1.3% of 360,000 active;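 active = percent inhibition above its own plate's cutoff, namely the mean of that plate's compound wells plus 3 SD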;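 also: peak over basal fluorescence ratio during 140 s after agonist addition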
M5 PAM: positive allosteric modulators of human muscarinic M5 receptor. CHO-K1 hM5, Fluo-8 calcium, ACh EC20 PAM; 0% = ACh EC20, 100% = ACh EC100. activation, % at 3 µM. 0.3% of 360,000 active;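 active = activation above the run cutoff, the mean activation of all test compounds plus 3 SD, cut at about 18% in these data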
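Assay system – human M5 receptor in CHO-K1 cells · Read-out – % activation, ACh-normalized · Technique – Fluo-8 calcium fluorescence · Dosing – single-point, 3 µM nominal · Incubation – Fluo-8 loading 80 min at 37 °C plus 30 min room temperature · Repeats – singlicate, one well per test compound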
M5 ag: CHRM5 agonism in calcium assay; P08912; CHO-K1 hM5 cells, Fluo-8 calcium fluorescence; 0% DMSO wells, 100% maximal acetylcholine response; activation, % at 3 µM; 0.19% of 360,000 active; AID 624037;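 active = activation above the run's mean over test compounds plus 3 SD, cut at about 23% in these data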;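 also: signal is peak over basal fluorescence ratio across the kinetic read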
M1 ag: activates human CHRM1 receptor. P11229. CHO-K1 hM1, Fluo-8 calcium fluorescence, agonist mode; 0% DMSO, 100% acetylcholine EC100. activation, % at 3 µM. 0.33% of 360,000 active;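 active = activation above the run's mean compound activation plus 3 SD, cut at about 16% in these data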;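 also: peak over basal fluorescence ratio within a 140 s kinetic read after compound addition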
CHRM1 PAM: positive allosteric modulators of human M1 muscarinic receptor; CHO-K1 hM1, Fluo-8 calcium fluorescence, ACh EC20; 0% = ACh EC20, 100% = maximal ACh; activation, % at 3 µM; 0.088% of 360,000 active; in the data active = activation above about 19%, passing the limit was not always enough
Numbers stand for hits.

Cc1ncc(C[n+]2csc(CCO)c2C)c(N)n1 was read as M5 antag inactive, M1 antag inactive, M5 PAM inactive, M5 ag inactive, M1 ag inactive and CHRM1 PAM inactive.
`CN(C)c1cc[n+](Cc2c(Cl)cccc2Cl)cc1` gave M5 antag 55.0, M1 antag 79.8, M5 PAM inactive, M5 ag inactive, M1 ag inactive and CHRM1 PAM inactive.
Screening c1ccc(Nc2cccc3ccccc23)cc1 returned M5 antag inactive, M1 antag inactive, M5 PAM inactive, M5 ag inactive, M1 ag inactive and CHRM1 PAM inactive.
For COc1ccc(C(=O)Nc2ccc(Cl)cc2F)cc1S(=O)(=O)N1CCCC1 the results were M5 antag inactive, M1 antag inactive, M5 PAM inactive, M5 ag inactive, M1 ag inactive and CHRM1 PAM inactive.
For O=C(NC1CC2CCCC(C1)N2C(=S)Nc1ccccc1Cl)C1CC1 (stereo unspecified) the results were M5 antag inactive, M1 antag inactive, M5 PAM inactive, M5 ag inactive, M1 ag inactive and CHRM1 PAM inactive.
CSC1=NSC2=NC(=O)/C(=C\c3cccs3)C(=N)N12 was read as M5 antag inactive, M1 antag inactive, M5 PAM inactive, M5 ag inactive, M1 ag inactive and CHRM1 PAM inactive.
Screening CC(=O)c1ccc(S(=O)(=O)N2CCN(CC(=O)NC(=O)NC3CCCCC3)CC2)cc1 returned M5 antag inactive, M1 antag inactive, M5 PAM inactive, M5 ag inactive, M1 ag inactive and CHRM1 PAM inactive.
Screening c1ccc(CCNc2nc(-c3ccncc3)nc3ccccc23)cc1 returned M5 antag inactive, M1 antag 35, M5 PAM inactive, M5 ag inactive, M1 ag inactive and CHRM1 PAM inactive.
`COc1ccc(NC(=O)COC(=O)c2ncc(Cl)c(Cl)c2Cl)c(OC)c1` gave M5 antag inactive, M1 antag inactive, M5 PAM inactive, M5 ag inactive, M1 ag inactive and CHRM1 PAM inactive.
`O=S(=O)(c1cccs1)N1CCN(CC(O)COc2cc(Cl)ccc2Cl)CC1` (stereo unspecified) gave M5 antag inactive, M1 antag 23, M5 PAM inactive, M5 ag inactive, M1 ag inactive and CHRM1 PAM inactive.
`CC1(C)COC2(OC1)C(=O)N(CN1CCOCC1)c1ccccc12` gave M5 antag inactive, M1 antag inactive, M5 PAM inactive, M5 ag inactive, M1 ag inactive and CHRM1 PAM inactive.
For Cc1c(C(=O)NC(=S)Nc2ccc(NC(=O)c3cccs3)cc2)cccc1[N+](=O)[O-] the results were M5 antag inactive, M1 antag 33, M5 PAM inactive, M5 ag inactive, M1 ag inactive and CHRM1 PAM inactive.
Screening COc1ccccc1CN1CC(C(=O)NCCCc2ccc(F)cc2)CCC1=O (stereo unspecified) returned M5 antag inactive, M1 antag inactive, M5 PAM inactive, M5 ag inactive, M1 ag inactive and CHRM1 PAM inactive.
For CC(C)[N+](C)(C)CC#CC(O)(c1ccccc1)c1ccccc1 the results were M5 antag 99.8, M1 antag 98.9, M5 PAM inactive, M5 ag inactive, M1 ag inactive and CHRM1 PAM inactive.
For COc1cc(/C=C2/C(=N)N3C(SC)=NSC3=NC2=O)ccc1OC(=O)c1ccco1 the results were M5 antag inactive, M1 antag inactive, M5 PAM inactive, M5 ag inactive, M1 ag inactive and CHRM1 PAM inactive.
`Cc1cc(F)ccc1-c1cc(C(=O)NCc2ccc(C(F)(F)F)cc2)[nH]n1` gave M5 antag inactive, M1 antag inactive, M5 PAM inactive, M5 ag 33, M1 ag 32 and CHRM1 PAM inactive.
For O=C(NCC1CCN(Cc2ccccc2F)CC1)C1CCCN(c2ncnc3c2nc2n3CCCCC2)C1 (stereo unspecified) the results were M5 antag inactive, M1 antag 90.6, M5 PAM inactive, M5 ag inactive, M1 ag inactive and CHRM1 PAM inactive.

Assay outcomes: PubChem, The Scripps Research Institute Molecular Screening Center
